Assay results: ChEMBL document CHEMBL3120050, “Synthesis, receptor affinity and effect on pentylenetetrazole-induced seizure threshold of novel benzodiazepine analogues: 3-Substituted 5-(2-phenoxybenzyl)-4H-1,2,4-triazoles and 2-amino-5-(phenoxybenzyl)-1,3,4-oxadiazoles” (Bioorg Med Chem, 2014)
pIC50, pKd: −log10 of the molar value.

Experiments:
[1] = system: Mus musculus; assay: Anticonvulsant activity in NMRI mouse assessed as pentylenetetrazole-induced clonic seizure threshold at 20 mg/kg, ip administered 60 mins before pentylenetetrazole challenge; type: functional; conditions: route intraperitoneal
Summary of the method: (§1)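 Male NMRI mice (24-30 g), at least eight per group, each used once. Compounds dispersed in 0.5% CMC and given i.p. in 10 ml/kg, 60 min before PTZ. PTZ (0.5% in saline) infused i.v. into the tail vein at 0.5 ml/min in unrestrained animals until forelimb clonus then full body clonus. Threshold = minimal PTZ dose (mg/kg) for clonic seizure, expressed as % and compared with CMC group; mean ± SEM.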

[2] = system: Mus musculus; assay: Anticonvulsant activity in NMRI mouse assessed as pentylenetetrazole-induced clonic seizure threshold at 10 mg/kg, ip administered 60 mins before pentylenetetrazole challenge; type: functional; conditions: route intraperitoneal; summary of the method: as §1
[3] = system: Mus musculus; assay: Anticonvulsant activity in NMRI mouse assessed as pentylenetetrazole-induced clonic seizure threshold at 5 mg/kg, ip administered 60 mins before pentylenetetrazole challenge; type: functional; conditions: route intraperitoneal; summary of the method: as §1
[4] = Displacement of [3H]flumazenil from GABAA/BZD receptor in Sprague-Dawley rat cortical membrane after 35 mins by competition binding assay
Summary of the method: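 Cortex from male Sprague-Dawley rats (300-350 g), homogenized in Tris-HCl, washed, and preincubated 30 min at 37°C; membranes stored at -20°C and used within 1-15 days. 100 µg membrane protein incubated with 8.6×10^-5 nmole [3H]-flumazenil plus increasing test ligand in 50 mM Tris-HCl pH 7.4 (0.5 mL), 30°C, 35 min. Stopped by centrifugation. Excess diazepam defined nonspecific binding. Triplicates; IC50 = 50% inhibition of specific binding.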

Compound	Activity [1]	Activity [2]	Activity [3]	pIC50 [4]	pKd [4]
c1ccc(CSc2nnc(Cc3ccccc3Oc3ccccc3)[nH]2)cc1	143.4%	139.21%	129.27%	8.68	8.90
CCCSc1nnc(Cc2ccccc2Oc2ccccc2)[nH]1	157.5%	139.38%	127.77%	8.91	9.12
CCSc1nnc(Cc2ccc(Cl)cc2Oc2ccccc2F)[nH]1	141.4%	144.44%	125.52%	8.88	9.10
CSc1nnc(Cc2ccc(Cl)cc2Oc2ccccc2Cl)[nH]1	169.89%	131.61%	125.02%	8.60	8.81
Nc1nnc(Cc2ccc(Cl)cc2Oc2ccccc2F)o1	154.23%	128.95%	111.61%	8.72	8.94
S=c1[nH]nc(Cc2ccc(Cl)cc2Oc2ccccc2Cl)[nH]1	158.77%	138.87%	124.08%	8.75	8.96
CCCSc1nnc(Cc2ccc(Cl)cc2Oc2ccccc2Cl)[nH]1	134.09%	125.29%	117.68%	8.87	9.09
CSc1nnc(Cc2ccc(Cl)cc2Oc2ccccc2F)[nH]1	135.53%	121.41%	110.43%	8.42	8.63
CCOc1nnc(Cc2ccc(Cl)cc2Oc2ccccc2F)[nH]1	138.25%	115.67%	110.82%	8.68	8.90
Clc1ccc(Cc2nnc(SCc3ccccc3)[nH]2)c(Oc2ccccc2Cl)c1	128.77%	122.18%	112.52%	8.65	8.87
CCCSc1nnc(Cc2ccc(Cl)cc2Oc2ccccc2F)[nH]1	133.41%	127.32%	119.45%	8.71	8.92
CCSc1nnc(Cc2ccc(Cl)cc2Oc2ccccc2Cl)[nH]1	173.98%	139.99%	133.58%	8.79	9.00
Nc1nnc(Cc2ccc(Cl)cc2Oc2ccccc2Cl)o1	170.25%	132.44%	125.22%	8.76	8.96
CSc1nnc(Cc2ccccc2Oc2ccccc2)[nH]1	147.06%	132.83%	120.26%	8.86	9.08
Nc1nnc(Cc2ccccc2Oc2ccccc2)o1	174.36%	142.52%	131.63%	8.72	8.93
S=c1[nH]nc(Cc2ccccc2Oc2ccccc2)[nH]1	160.47%	141.88%	126.2%	8.51	8.72
Fc1ccccc1Oc1cc(Cl)ccc1Cc1n[nH]c(=S)[nH]1	–	–	–	8.87	9.08
CCOc1nnc(Cc2ccc(Cl)cc2Oc2ccccc2Cl)[nH]1	134.63%	122.29%	120.06%	8.67	8.89
CN1C(=O)CN=C(c2ccccc2)c2cc(Cl)ccc21 [DIAZEPAM]	–	–	–	8.54	8.76
CCSc1nnc(Cc2ccccc2Oc2ccccc2)[nH]1	168.55%	141.9%	132.47%	–	–
CCOc1nnc(Cc2ccccc2Oc2ccccc2)[nH]1	143.52%	125.79%	122.56%	8.46	8.67
Fc1ccccc1Oc1cc(Cl)ccc1Cc1nnc(SCc2ccccc2)[nH]1	178.53%	168.6%	165.66%	9.05	9.26
